Tests used:
[1] = test system: Rattus norvegicus; experiment: Diuretic activity was evaluated by measuring amount of Na+ during 0-6 h in urine of normotensive saline loaded rats at 10.0 mg/kg, po; assay type: ADME, organism-based; parameters: dose 10 mg/kg, route oral; settings: in vivo
How it was run: (§1)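 Male normotensive Sprague–Dawley rats (275–375 g), eight per group. Test compound or vehicle (0.2% methylcellulose in water, 2 mL/kg) is given by mouth, followed at once by a 0.9% saline load equal to 5% of body weight. Rats are housed in metabolism cages without food or water. Urine is collected at 2, 6 and 24 h and assayed for Na+, K+, Cl−, uric acid and osmolality.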

[2] = Diuretic activity was evaluated by measuring amount of K+ during 0-6 h in urine of […] at 10 mg/kg, po; assay type: ADME, organism-based; parameters: dose 10 mg/kg, route oral; settings: simiiformes, in vivo
How it was run: (§2)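 Male and female cynomolgus monkeys, fasted 16–18 h with water until dosing, six per dose. Compound or vehicle was given by pediatric nasogastric tube, followed at once by a 50 mL/kg water load. Monkeys were kept in metabolism cages without food or water for 6 h. Urine was collected at 0–1, 1–2, 2–4 and 4–6 h, and volume, electrolytes, uric acid and glucose were measured.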

[3] = test system: Canis familiaris; experiment: Diuretic activity was evaluated by measuring amount of K+ during 0-6 hr in urine of normotensive saline loaded dogs at 3.0mg/kg, po; assay type: ADME, organism-based, Canis lupus familiaris; settings: dog, in vivo, 3 mg/kg
How it was run: (§3)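 Conscious female dogs, each given one oral dose per experiment. Urine and heparinized venous plasma were taken at each collection time. Urine was centrifuged and chilled, and plasma was separated within 30 min. Both were assayed for Na+, K+, Cl−, urate and glucose. Results are mean excretion in mequiv kg−1 (6 h)−1, with at least two dogs per dose.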

[4] = test system: Rattus norvegicus; experiment: Diuretic activity was evaluated by measuring amount of Na+ during 0-6 hr in urine of normotensive saline loaded rats at 0.1 mg/kg, po; assay type: ADME, organism-based; parameters: dose 0.1 mg/kg, route oral; settings: in vivo; how it was run: as §1
[5] = Diuretic activity was evaluated by measuring amount of Na+ during 0-6 hr in urine of normotensive […] monkey at 1 mg/kg, po; assay type: ADME, organism-based; parameters: dose 1 mg/kg, route oral; settings: simiiformes, in vivo
How it was run: (§4)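 Male and female cynomolgus monkeys, fasted 16–18 h with water until dosing, six per dose. Compound or vehicle is given through a nasogastric tube, then a 50 mL/kg water load. No food or water for 6 h in metabolism cages. Urine is collected at 0–1, 1–2, 2–4 and 4–6 h and analyzed for electrolytes, uric acid and glucose.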

[6] = Diuretic activity was evaluated by measuring amount of Cl- during 0-6 h in urine of normotensive […] monkey at 10mg/kg, po; assay type: ADME, organism-based; settings: simiiformes, in vivo; how it was run: as §2
[7] = test system: Rattus norvegicus; experiment: Diuretic activity was evaluated by measuring amount of K+ during 0-6 hr in urine of normotensive saline loaded rats at 10.0mg/kg, po; assay type: ADME, organism-based; settings: in vivo, 10 mg/kg
How it was run: (§5)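 Male Sprague–Dawley rats (275–375 g), fed and watered ad libitum before testing but not during it, eight per group. Compound in 0.2% methylcellulose/water given orally at 2 mL/kg, immediately followed by a 0.9% saline load equal to 5% of body weight. Rats were kept in individual metabolism cages. Urine was sampled at 2, 6 and 24 h for volume, Na+, K+, Cl−, uric acid and osmolality.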

[8] = test system: Canis familiaris; experiment: Diuretic activity was evaluated by measuring amount of Cl- during 0-6 h in urine of normotensive saline loaded dogs at 3.0 mg/kg, po; assay type: ADME, organism-based, Canis lupus familiaris; parameters: dose 3 mg/kg, route oral; settings: dog, in vivo; how it was run: as §3
[9] = test system: Canis familiaris; experiment: Diuretic activity was evaluated by measuring amount of Na+ during 0-6 h in urine of normotensive saline loaded dogs at 10.0mg/kg, po; assay type: ADME, organism-based, Canis lupus familiaris; settings: dog, in vivo, 10 mg/kg
How it was run: (§6)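 Conscious dogs, each given a single oral dose per experiment, with at least two dogs per dose. Urine volume is measured; aliquots are centrifuged and chilled. Heparinized venous blood (4 mL) is drawn at each urine collection. Urine and plasma are analyzed for Na+, K+, Cl−, urate and glucose. Result is mean Na+ excretion in mequiv kg−1 (6 h)−1.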

[10] = Diuretic activity was evaluated by measuring amount of Cl- during 0-6 hr in urine of normotensive […] monkey at 1 mg/kg, po; assay type: ADME, organism-based; parameters: dose 1 mg/kg, route oral; settings: simiiformes, in vivo; how it was run: as §2
[11] = test system: Rattus norvegicus; experiment: Percent change of arterial blood pressure in spontaneously hypertensive rats at the dose of 10 mg/kg (p.o.) after […] (control BP(mm Hg)=219); assay type: functional; settings: route oral
[12] = test system: Canis familiaris; experiment: Diuretic activity was evaluated by measuring amount of Cl- during 0-6 h in urine of normotensive saline loaded dogs at 1.0 mg/kg, po; assay type: ADME, organism-based, Canis lupus familiaris; parameters: dose 1 mg/kg, route oral; settings: dog, in vivo; how it was run: as §3
[13] = test system: Canis familiaris; experiment: Diuretic activity was evaluated by measuring amount of Na+ during 0-6 h in urine of normotensive saline loaded dogs at 0.3 mg/kg, po; assay type: ADME, organism-based, Canis lupus familiaris; parameters: dose 0.3 mg/kg, route oral; settings: dog, in vivo; how it was run: as §6
[14] = test system: Rattus norvegicus; experiment: Diuretic activity was evaluated by measuring amount of Cl- during 0-6 hr in urine of normotensive saline loaded rats at 3.0mg/kg, po; assay type: ADME, organism-based; settings: in vivo, 3 mg/kg; how it was run: as §5
[15] = test system: Rattus norvegicus; experiment: Diuretic activity was evaluated by measuring amount of K+ during 0-6 hr in urine of normotensive saline loaded rats at 3.0mg/kg, po; assay type: ADME, organism-based; settings: in vivo, 3 mg/kg; how it was run: as §1
[16] = test system: Canis familiaris; experiment: Diuretic activity was evaluated by measuring amount of Na+ during 0-6 hr in urine of normotensive saline loaded dogs at 3.0mg/kg, po; assay type: ADME, organism-based, Canis lupus familiaris; settings: dog, in vivo, 3 mg/kg; how it was run: as §6
[17] = test system: Canis familiaris; experiment: Diuretic activity was evaluated by measuring amount of Cl- during 0-6 hr in urine of normotensive saline loaded dogs at 0.03mg/kg, po; assay type: ADME, organism-based, Canis lupus familiaris; settings: dog, in vivo; how it was run: as §3
[18] = test system: Rattus norvegicus; experiment: Percent change of arterial blood pressure in spontaneously hypertensive rats at the dose of 1 mg/kg (p.o.) after 6 hr (control BP(mm Hg)=215); assay type: functional; settings: route oral
[19] = Diuretic activity was evaluated by measuring amount of K+ during 0-6 hr in urine of normotensive water loaded monkey at 3mg/kg, po; settings: simiiformes, in vivo
[20] = test system: Rattus norvegicus; experiment: Diuretic activity was evaluated by measuring amount of Cl- during 0-6 hr in urine of normotensive saline loaded rats at 100.0mg/kg, po; assay type: ADME, organism-based; settings: in vivo, 100 mg/kg; how it was run: as §5
[21] = test system: Rattus norvegicus; experiment: Diuretic activity was evaluated by measuring amount of K+ during 0-6 h in urine of normotensive saline loaded rats at 1.0 mg/kg, po; assay type: ADME, organism-based; parameters: dose 1 mg/kg, route oral; settings: in vivo; how it was run: as §5
[22] = Diuretic activity was evaluated by measuring amount of K+ during 0-6 hr in urine of […] monkey at 1 mg/kg, po; assay type: ADME, organism-based; parameters: dose 1 mg/kg, route oral; settings: simiiformes, in vivo; how it was run: as §2
[23] = Diuretic activity was evaluated by measuring amount of Na+ during 0-6 hr in urine of normotensive […] monkey at 10mg/kg, po; assay type: ADME, organism-based; settings: simiiformes, in vivo; how it was run: as §4
[24] = test system: Rattus norvegicus; experiment: Diuretic activity was evaluated by measuring amount of Cl- during 0-6 hr in urine of normotensive saline loaded rats at 0.3mg/kg, po; assay type: ADME, organism-based; settings: in vivo; how it was run: as §5
[25] = test system: Rattus norvegicus; experiment: Oral dose necessary to produce an excretion of 2 mequiv of Na+/kg in the rat urine in the 4-h period after peroral administration; assay type: ADME, organism-based; settings: in vivo
[26] = Diuretic activity was evaluated by measuring amount of K+ during 0-6 hr in urine of normotensive […] monkey at 30mg/kg, po; assay type: ADME, organism-based; settings: simiiformes, in vivo; how it was run: as §2
[27] = test system: Rattus norvegicus; experiment: Percent change of arterial blood pressure in spontaneously hypertensive rats at the dose of 3 mg/kg (p.o.) after […] (control BP(mm Hg)=221); assay type: functional; settings: route oral
[28] = Diuretic activity was evaluated by measuring amount of Na+ during 0-6 hr in urine of […] monkey at 3mg/kg, po; assay type: ADME, organism-based; settings: simiiformes, in vivo; how it was run: as §4
[29] = test system: Canis familiaris; experiment: Diuretic activity was evaluated by measuring amount of K+ during 0-6 hr in urine of normotensive saline loaded dogs at 0.1 mg/kg, po; assay type: ADME, organism-based, Canis lupus familiaris; parameters: dose 0.1 mg/kg, route oral; settings: dog, in vivo; how it was run: as §3

Diuretic activity [1]: 14 m equiv kg-1 | Diuretic activity [2]: 1.3 m equiv kg-1 | Diuretic activity [3]: 1.8 m equiv kg-1 | Diuretic activity [4]: 6.6 m equiv kg-1 | Diuretic activity [5]: 2.7 m equiv kg-1 | Diuretic activity [6]: 7.2 m equiv kg-1 | Diuretic activity [7]: 3.3 m equiv kg-1 | Diuretic activity [8]: 7.9 m equiv kg-1 | Diuretic activity [9]: 6.3 m equiv kg-1 | Diuretic activity [10]: 2.7 m equiv kg-1 | Diuretic activity [12]: 6.2 m equiv kg-1 | Diuretic activity [13]: 2.7 m equiv kg-1 | Diuretic activity [14]: 16.3 m equiv kg-1 | Diuretic activity [15]: 3.8 m equiv kg-1 | Diuretic activity [16]: 7.5 m equiv kg-1 | Diuretic activity [17]: 0.5 m equiv kg-1 | Diuretic activity [19]: 1.1 m equiv kg-1 | Diuretic activity [20]: 16.6 m equiv kg-1 | Diuretic activity [21]: 3 m equiv kg-1 | Diuretic activity [22]: 0.7 m equiv kg-1 | Diuretic activity [23]: 6.6 m equiv kg-1 | Diuretic activity [24]: 11.3 m equiv kg-1 | ED2 [25]: 3 mg/kg | Diuretic activity [26]: 1.5 m equiv kg-1 | Diuretic activity [28]: 5.3 m equiv kg-1 | Diuretic activity [29]: 0.6 m equiv kg-1
SMILES: CCOC(=O)COc1ccc(C(=O)c2ccc(O)c(CN)c2)c(Cl)c1Cl.Cl
Change [11]: -31% | Change [18]: -11% | Change [27]: -22%

Reference: ChEMBL document CHEMBL1122781, “[(Aminomethyl)aryloxy]acetic acid esters. A new class of high-ceiling diuretics. 1. Effects of nitrogen and aromatic nuclear substitution” (J Med Chem, 1984)
